Converted amounts (≈) assume the structure as drawn.
Key:
[1] = test system: Mycobacterium tuberculosis; test: Antimycobacterial activity against Mycobacterium tuberculosis CNTC My 331/88 ATCC 27294 after 14 days; format: functional; details: CNTC My 331/88 ATCC 27294, 336 h
Method in brief: (§1)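 Sula semi-synthetic medium at 37 °C. Compounds were dissolved in DMSO (max. 5% DMSO in water) and added to the medium at 1000, 500, 250, 125, 62, 31, 16, 8, 4, 2 and 1 μmol L⁻¹. MIC was read after 7, 14 and 21 days of incubation at 37 °C. Strains came from the Czech National Collection of Type Cultures.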

[2] = test system: Mycobacterium tuberculosis; test: Antimycobacterial activity against Mycobacterium tuberculosis CNTC My 331/88 ATCC 27294 after 21 days; format: functional; details: CNTC My 331/88 ATCC 27294, 504 h; method in brief: as §1
[3] = test system: Mycobacterium avium; test: Antimycobacterial activity against Mycobacterium avium CNTC My 330/88 after 14 days; format: functional; details: CNTC My 330/88, 336 h; method in brief: as §1
[4] = test system: Mycobacterium avium; test: Antimycobacterial activity against Mycobacterium avium CNTC My 330/88 after 21 days; format: functional; details: CNTC My 330/88, 504 h; method in brief: as §1
[5] = test system: Mycobacterium kansasii; test: Antimycobacterial activity against Mycobacterium kansasii CNTC My 335/80 after 7 days; format: functional; details: 168 h
Method in brief: (§2)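 MIC in Sula semi-synthetic medium at 37 °C. M. kansasii 6509/96 is a clinical isolate; M. kansasii CNTC My 235/80 comes from the Czech national collection. Compounds were dissolved in DMSO (max. 5% DMSO in water) and tested at 1000, 500, 250, 125, 62, 31, 16, 8, 4, 2 and 1 μmol L⁻¹. MIC was read after 7, 14 and 21 days.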

[6] = test system: Mycobacterium kansasii; test: Antimycobacterial activity against Mycobacterium kansasii CNTC My 335/80 after 14 days; format: functional; details: 336 h; method in brief: as §2
[7] = test system: Mycobacterium kansasii; test: Antimycobacterial activity against Mycobacterium kansasii CNTC My 335/80 after 21 days; format: functional; details: 504 h; method in brief: as §2
[8] = test system: Mycobacterium kansasii; test: Antimycobacterial activity against Mycobacterium kansasii 6509/96 isolate after 7 days; format: functional; details: 6509/96, 168 h; method in brief: as §2
[9] = test system: Mycobacterium kansasii; test: Antimycobacterial activity against Mycobacterium kansasii 6509/96 isolate after 14 days; format: functional; details: 6509/96, 336 h; method in brief: as §2
[10] = test system: Mycobacterium kansasii; test: Antimycobacterial activity against Mycobacterium kansasii 6509/96 isolate after 21 days; format: functional; details: 6509/96, 504 h; method in brief: as §2
[11] = test system: HepG2; test: Cytotoxicity against human HepG2 cells by MTT assay; format: cell-based
Method in brief: (§3)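 MTT viability assay in RPMI-1640 without phenol red with 10% FCS and 2 mM L-glutamine, at 37 °C and 5% CO₂. HepG2 seeded at 5×10³ cells/well; fresh human PBMC at 2.0×10⁵ cells/well. After 24 h, cells were exposed overnight in serum-free medium, then given MTT (2 mg mL⁻¹) for 4 h. Formazan dissolved in DMSO, OD540 minus OD620, compared with untreated controls. IC50 taken from dose-response curves; two independent experiments, 4–8 parallels.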

[12] = test system: PBMC; test: Cytotoxicity against human PBMC by MTT assay; format: cell-based; method in brief: as §3
[13] = Selectivity index, ratio of IC50 for human HepG2 cells to MIC for Mycobacterium tuberculosis CNTC My 331/88 ATCC 27294; format: functional
Method in brief: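 HepG2 human hepatoma cells in RPMI-1640 without phenol red with 10% FCS, 2 mM L-glutamine and gentamycin, at 37 °C and 5% CO₂. Seeded at 5×10³ cells/well and grown 24 h, then treated overnight in serum-free medium. Read-out was MTT (4 h), formazan dissolved in DMSO, OD540 minus OD620. IC50 was taken from dose-response curves, two experiments with 4–8 parallels. MIC was measured in Sula medium.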

[14] = Stability of compound in 0.01 M HCl buffer assessed as pseudo-first order rate constant at pH 2 by UV-vis spectroscopic analysis; format: physicochemical
Method in brief: (§4)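 Hydrolytic stability followed by diode-array UV-vis at 37 ± 0.1 °C on ca. 5×10⁻⁵ mol L⁻¹ solutions. Ionic strength was set to 1 mol L⁻¹ with KCl; buffer pH was checked with a glass electrode. Spectra recorded over 200–500 nm with time. Pseudo-first-order k_obs was fitted from the absorbance-time curve at 267 nm.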

[15] = Stability of compound in 0.007 M HCl buffer assessed as pseudo-first order rate constant at pH 2.16 by UV-vis spectroscopic analysis; format: physicochemical; method in brief: as §4
[16] = Stability of compound in 0.005 M HCl buffer assessed as pseudo-first order rate constant at pH 2.3 by UV-vis spectroscopic analysis; format: physicochemical; method in brief: as §4
[17] = Stability of compound in 0.001 HCl buffer assessed as pseudo-first order rate constant at pH 3 by UV-vis spectroscopic analysis; format: physicochemical; method in brief: as §4
[18] = Stability of compound in 0.0005 HCl buffer assessed as pseudo-first order rate constant at pH 3.3 by UV-vis spectroscopic analysis; format: physicochemical; method in brief: as §4
[19] = Stability of compound in methoxyacetate buffer assessed as pseudo-first order rate constant at pH 3.35 by UV-vis spectroscopic analysis; format: physicochemical; method in brief: as §4
[20] = Stability of compound in acetate buffer assessed as pseudo-first order rate constant at pH 4.55 by UV-vis spectroscopic analysis; format: physicochemical; method in brief: as §4
[21] = Stability of compound in phosphate buffer assessed as pseudo-first order rate constant at pH 5.81 by UV-vis spectroscopic analysis; format: physicochemical; method in brief: as §4
[22] = Stability of compound in imidazole buffer assessed as pseudo-first order rate constant at pH 7.23 by UV-vis spectroscopic analysis; format: physicochemical; method in brief: as §4
[23] = Stability of compound in N-Methylmorpholine buffer assessed as pseudo-first order rate constant at pH 7.86 by UV-vis spectroscopic analysis; format: physicochemical; method in brief: as §4
[24] = Stability of compound in TRIS buffer assessed as pseudo-first order rate constant at pH 8.92 by UV-vis spectroscopic analysis; format: physicochemical; method in brief: as §4
[25] = Stability of compound in carbonate buffer assessed as pseudo-first order rate constant at pH 9.71 by UV-vis spectroscopic analysis; format: physicochemical; method in brief: as §4
[26] = Stability of compound in 0.005 M KOH buffer assessed as pseudo-first order rate constant at pH 11.7 by UV-vis spectroscopic analysis; format: physicochemical; method in brief: as §4
[27] = Stability of compound in 0.1 M KOH buffer assessed as pseudo-first order rate constant at pH 13 by UV-vis spectroscopic analysis; format: physicochemical; method in brief: as §4

Row | Structure (SMILES) | MIC [1] [µM] | MIC [2] [µM] | MIC [3] [µM] | MIC [4] [µM] | MIC [5] [µM] | MIC [6] [µM] | MIC [7] [µM] | MIC [8] [µM] | MIC [9] [µM] | MIC [10] [µM] | also measured
1 | O=C(N/N=C/Nc1cccc(F)c1)c1ccncc1 | 1 (≈ 0.258 µg/mL) | 1 (≈ 0.258 µg/mL) | 500 (≈ 129 µg/mL) | 1000 (≈ 258 µg/mL) | 125 (≈ 32.3 µg/mL) | 1000 (≈ 258 µg/mL) | > 1000 | 16 (≈ 4.13 µg/mL) | 16 (≈ 4.13 µg/mL) | 16 (≈ 4.13 µg/mL) | –
2 | O=C(N/N=C/Nc1ccc(Br)cc1)c1ccncc1 | 2 (≈ 0.638 µg/mL) | 4 (≈ 1.28 µg/mL) | 500 (≈ 160 µg/mL) | 500 (≈ 160 µg/mL) | 125 (≈ 39.9 µg/mL) | 250 (≈ 79.8 µg/mL) | 500 (≈ 160 µg/mL) | 32 (≈ 10.2 µg/mL) | 32 (≈ 10.2 µg/mL) | 32 (≈ 10.2 µg/mL) | –
3 | NNC(=O)c1ccncc1 [ISONIAZID] | 1 (≈ 0.137 µg/mL) | 1 (≈ 0.137 µg/mL) | > 250 | > 250 | > 250 | > 250 | > 250 | 2 (≈ 0.274 µg/mL) | 4 (≈ 0.549 µg/mL) | 4 (≈ 0.549 µg/mL) | IC50 [11]: > 1000 µM
4 | O=C(N/N=C/Nc1ccc(F)cc1)c1ccncc1 | 1 (≈ 0.258 µg/mL) | 2 (≈ 0.517 µg/mL) | 250 (≈ 64.6 µg/mL) | 500 (≈ 129 µg/mL) | 250 (≈ 64.6 µg/mL) | 1000 (≈ 258 µg/mL) | > 1000 | 8 (≈ 2.07 µg/mL) | 8 (≈ 2.07 µg/mL) | 8 (≈ 2.07 µg/mL) | –
5 | O=C(N/N=C/Nc1ccc(Br)c(F)c1)c1ccncc1 | 1 (≈ 0.337 µg/mL) | 1 (≈ 0.337 µg/mL) | 250 (≈ 84.3 µg/mL) | 250 (≈ 84.3 µg/mL) | 62.5 (≈ 21.1 µg/mL) | 250 (≈ 84.3 µg/mL) | 250 (≈ 84.3 µg/mL) | 8 (≈ 2.7 µg/mL) | 8 (≈ 2.7 µg/mL) | 16 (≈ 5.39 µg/mL) | IC50 [11]: 162 µM; IC50 [12]: 326 µM; Ratio [13]: 162; Activity [14]: 0.00285 s⁻¹; Activity [15]: 0.00192 s⁻¹; Activity [16]: 0.0017 s⁻¹; Activity [17]: 0.000514 s⁻¹; Activity [18]: 0.000322 s⁻¹; Activity [19]: 0.000425 s⁻¹; Activity [20]: 0.000114 s⁻¹; Activity [21]: 0.000071 s⁻¹; Activity [22]: 0.000013 s⁻¹; Activity [23]: 0.000012 s⁻¹; Activity [24]: 0.000055 s⁻¹; Activity [25]: 0.0000445 s⁻¹; Activity [26]: 0.00011 s⁻¹; Activity [27]: 0.0000691 s⁻¹
6 | O=C(N/N=C/Nc1cccc([N+](=O)[O-])c1)c1ccncc1 | 2 (≈ 0.571 µg/mL) | 2 (≈ 0.571 µg/mL) | 250 (≈ 71.3 µg/mL) | 500 (≈ 143 µg/mL) | 125 (≈ 35.7 µg/mL) | 250 (≈ 71.3 µg/mL) | 500 (≈ 143 µg/mL) | 8 (≈ 2.28 µg/mL) | 16 (≈ 4.56 µg/mL) | 16 (≈ 4.56 µg/mL) | –
7 | O=C(N/N=C/Nc1ccc(F)c(F)c1)c1ccncc1 | 2 (≈ 0.552 µg/mL) | 2 (≈ 0.552 µg/mL) | 250 (≈ 69.1 µg/mL) | 250 (≈ 69.1 µg/mL) | 250 (≈ 69.1 µg/mL) | 500 (≈ 138 µg/mL) | 1000 (≈ 276 µg/mL) | 8 (≈ 2.21 µg/mL) | 16 (≈ 4.42 µg/mL) | 32 (≈ 8.84 µg/mL) | –
8 | O=C(N/N=C/Nc1ccc(Cl)cc1)c1ccncc1 | 1 (≈ 0.275 µg/mL) | 1 (≈ 0.275 µg/mL) | 500 (≈ 137 µg/mL) | 1000 (≈ 275 µg/mL) | 125 (≈ 34.3 µg/mL) | 250 (≈ 68.7 µg/mL) | 1000 (≈ 275 µg/mL) | 16 (≈ 4.4 µg/mL) | 32 (≈ 8.79 µg/mL) | 32 (≈ 8.79 µg/mL) | –
9 | O=C(N/N=C/Nc1ccc(Cl)c(Cl)c1)c1ccncc1 | 1 (≈ 0.309 µg/mL) | 2 (≈ 0.618 µg/mL) | 250 (≈ 77.3 µg/mL) | 250 (≈ 77.3 µg/mL) | 250 (≈ 77.3 µg/mL) | 500 (≈ 155 µg/mL) | 500 (≈ 155 µg/mL) | 8 (≈ 2.47 µg/mL) | 16 (≈ 4.95 µg/mL) | 16 (≈ 4.95 µg/mL) | –
10 | O=C(N/N=C/Nc1cccc(C(F)(F)F)c1)c1ccncc1 | 1 (≈ 0.308 µg/mL) | 1 (≈ 0.308 µg/mL) | 500 (≈ 154 µg/mL) | 1000 (≈ 308 µg/mL) | 125 (≈ 38.5 µg/mL) | 250 (≈ 77.1 µg/mL) | 1000 (≈ 308 µg/mL) | 16 (≈ 4.93 µg/mL) | 16 (≈ 4.93 µg/mL) | 32 (≈ 9.86 µg/mL) | –

From ChEMBL document CHEMBL1909504, “New series of isoniazid hydrazones linked with electron-withdrawing substituents” (Eur J Med Chem, 2011)
